Reference: ChEMBL document CHEMBL4715833, “Design, synthesis, in-vitro, in-vivo and in-silico studies of pyrrolidine-2,5-dione derivatives as multitarget anti-inflammatory agents” (Eur J Med Chem, 2020)

Experiments:
[1] = Acute toxicity in Swiss albino mouse assessed as changes in circulatory signs at 1000 mg/kg, ip administered as single dose measured after 4 hrs; assay type: organism-based; details: in vivo
Method in brief: (§1)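 Swiss albino mice of either sex (30-35 g), kept at 22-25 °C on a 12 h light/dark cycle with free food and water. Single i.p. dose; controls received normal saline 10 mL/kg. Animals were watched at random for allergic or abnormal behavioural signs during the first 4 h.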

Mus musculus [2] = experiment: Antiinflammatory activity against carrageenan-induced paw edema in Swiss mouse assessed as inhibition of paw edema at 100 mg/kg administered 30 mins prior to carrageenan challenge and measured after 3 hrs by […]-method (reference value: 11.41 +/- 3.069%); assay type: functional; details: time 3.5 hrs
[3] = Acute toxicity in Swiss albino mouse assessed as clinical changes in defecation at 1000 mg/kg, ip administered as single dose measured after 4 hrs; assay type: organism-based; details: in vivo; method in brief: as §1
Mus musculus [4] = experiment: Antiinflammatory activity against carrageenan-induced paw edema in Swiss mouse assessed as inhibition of paw edema at 50 mg/kg administered 30 mins prior to carrageenan challenge and measured after 5 hrs by […]-method (reference value: 7.31 +/- 3.204%); assay type: functional; details: time 5.5 hrs
Mus musculus [5] = experiment: Antiinflammatory activity against carrageenan-induced paw edema in Swiss mouse assessed as inhibition of paw edema at 25 mg/kg administered 30 mins prior to carrageenan challenge and measured after 3 hrs by […]-method (reference value: 11.41 +/- 3.069%); assay type: functional; details: time 3.5 hrs
Mus musculus [6] = experiment: Antiinflammatory activity against carrageenan-induced paw edema in Swiss mouse assessed as inhibition of paw edema at 50 mg/kg administered 30 mins prior to carrageenan challenge and measured after 4 hrs by […]-method (reference value: 14.46 +/- 1.568%); assay type: functional; details: time 4.5 hrs
[7] = Acute toxicity in Swiss albino mouse assessed as change in clinical sign of mucus membrane at 1000 mg/kg, ip administered as single dose measured after 4 hrs; assay type: organism-based; details: in vivo; method in brief: as §1
Mus musculus [8] = experiment: Antiinflammatory activity against carrageenan-induced paw edema in Swiss mouse assessed as inhibition of paw edema at 50 mg/kg administered 30 mins prior to carrageenan challenge and measured after 2 hrs by […]-method (reference value: 7.39 +/- 2.475%); assay type: functional; details: time 2.5 hrs
Mus musculus [9] = experiment: Antiinflammatory activity in ip dosed leukotriene-induced paw edema in Balb/c mouse assessed as inhibition of paw edema administered 1 hr prior to leukotriene challenge and measured up to 5 hrs; assay type: functional, organism-based; details: time 2-6 hrs
Method in brief: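 BALB/c mice of either sex (30–35 g), 8 per group, dosed i.p. with 10% DMSO, reference drug or compound (100 mg/kg). After 1 h, subplantar irritant: PGE2 0.01 µg/ml, bradykinin 20 µg/ml, histamine 0.1 ml of 1 mg/ml, or leukotriene 10 µg/ml.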

[10] = Acute toxicity in Swiss albino mouse assessed as clinical changes in salivation at 1000 mg/kg, ip administered as single dose measured after 4 hrs; assay type: organism-based; details: in vivo; method in brief: as §1
Mus musculus [11] = experiment: Antiinflammatory activity against carrageenan-induced paw edema in Swiss mouse assessed as inhibition of paw edema at 100 mg/kg administered 30 mins prior to carrageenan challenge and measured after 2 hrs by […]-method (reference value: 7.39 +/- 2.475%); assay type: functional; details: time 2.5 hrs
Mus musculus [12] = experiment: Antiinflammatory activity against carrageenan-induced paw edema in Swiss mouse assessed as inhibition of paw edema at 50 mg/kg administered 30 mins prior to carrageenan challenge and measured after 3 hrs by […]-method (reference value: 11.41 +/- 3.069%); assay type: functional; details: time 3.5 hrs
[13] = Acute toxicity in Swiss albino mouse assessed as drowsiness at 1000 mg/kg, ip administered as single dose measured after 4 hrs; assay type: organism-based; details: in vivo; method in brief: as §1
[14] = Acute toxicity in Swiss albino mouse assessed as mortality at 1000 mg/kg, ip administered as single dose measured after 24 hrs; assay type: organism-based; details: in vivo
Method in brief: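 Swiss albino mice of either sex (30-35 g), housed at 22-25 °C with 12 h light/dark and free food and water. Single i.p. dose; the saline control got 10 mL/kg. Deaths were counted 24 h after dosing. Dose table lists groups of 8 male and 8 female mice given 5 to 2000 mg/kg.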

Mus musculus [15] = experiment: Antiinflammatory activity against carrageenan-induced paw edema in Swiss mouse assessed as inhibition of paw edema at 100 mg/kg administered 30 mins prior to carrageenan challenge and measured after 4 hrs by […]-method (reference value: 14.46 +/- 1.568%); assay type: functional; details: time 4.5 hrs
Homo sapiens = species on record: Homo sapiens; experiment: Selectivity index, ratio of IC50 for sheep COX1 to IC50 for recombinant human COX2 expressed in baculovirus infected Sf21 cells
Method in brief: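 Enzymes activated for 5 min on ice with cofactor solution of 0.9 mM glutathione, hematin and 0.24 mM TMPD in 0.1 M Tris-HCl pH 8.0; COX-2 at 300 units/ml. Reaction started with 30 mM arachidonic acid stock, run 5 min, absorbance read at 570 nm. IC50 taken from inhibition-vs-concentration plots as means of three determinations. SI = IC50(COX-1)/IC50(COX-2).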

Mus musculus [16] = experiment: Antiinflammatory activity against carrageenan-induced paw edema in Swiss mouse assessed as inhibition of paw edema at 25 mg/kg administered 30 mins prior to carrageenan challenge and measured after 2 hrs by […]-method (reference value: 7.39 +/- 2.475%); assay type: functional; details: time 2.5 hrs
Mus musculus [17] = experiment: Antiinflammatory activity against carrageenan-induced paw edema in Swiss mouse assessed as inhibition of paw edema at 25 mg/kg administered 30 mins prior to carrageenan challenge and measured after 4 hrs by […]-method (reference value: 14.46 +/- 1.568%); assay type: functional; details: time 4.5 hrs
[18] = target: T1, Polyunsaturated fatty acid 5-lipoxygenase (Homo sapiens, UniProt P09917); experiment: Inhibition of recombinant human 5LOX expressed in baculovirus infected Sf insect cells using linoleic acid as substrate preincubated for 5 mins followed by substrate addition
T1 sequence (P09917 whole entry): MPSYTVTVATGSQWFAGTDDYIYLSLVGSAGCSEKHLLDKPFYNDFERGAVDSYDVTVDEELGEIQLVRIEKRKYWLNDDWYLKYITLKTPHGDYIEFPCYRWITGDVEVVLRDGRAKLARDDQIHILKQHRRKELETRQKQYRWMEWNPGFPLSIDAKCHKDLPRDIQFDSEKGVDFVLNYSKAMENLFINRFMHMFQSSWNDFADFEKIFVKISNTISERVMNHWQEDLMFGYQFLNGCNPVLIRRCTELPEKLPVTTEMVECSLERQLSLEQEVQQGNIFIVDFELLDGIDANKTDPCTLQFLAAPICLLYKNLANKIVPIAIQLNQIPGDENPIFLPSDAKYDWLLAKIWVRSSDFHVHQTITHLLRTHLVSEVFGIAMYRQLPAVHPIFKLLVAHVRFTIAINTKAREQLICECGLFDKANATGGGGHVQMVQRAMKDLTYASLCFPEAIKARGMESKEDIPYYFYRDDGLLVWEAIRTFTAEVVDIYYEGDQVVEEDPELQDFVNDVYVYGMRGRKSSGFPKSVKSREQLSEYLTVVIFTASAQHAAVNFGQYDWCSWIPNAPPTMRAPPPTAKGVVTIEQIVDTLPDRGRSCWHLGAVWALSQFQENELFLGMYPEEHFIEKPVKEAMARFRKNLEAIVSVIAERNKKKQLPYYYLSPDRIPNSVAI

**Q.** With `O=C1CCCCC1C1CC(=O)N(Cc2ccccc2)C1=O` (stereo not drawn) as the compound, how does the Activity [1] read?
**A.** Its Activity is “Non-Toxic”.

**Q.** What about the inhibition in vivo at 100 mg/kg (Mus musculus [2]) of the same compound?
**A.** The inhibition in vivo at 100 mg/kg was 51.6%.

**Q.** And the Activity [3]?
**A.** Its Activity is “Non-Toxic”.

**Q.** And the inhibition in vivo at 50 mg/kg (Mus musculus [4])?
**A.** Its inhibition in vivo at 50 mg/kg is 47.8%.

**Q.** And the inhibition in vivo at 25 mg/kg (Mus musculus [5])?
**A.** The inhibition in vivo at 25 mg/kg was 23.3%.

**Q.** What about the inhibition in vivo at 50 mg/kg (Mus musculus [6]) of the same compound?
**A.** Its inhibition in vivo at 50 mg/kg is 44.5%.

**Q.** What about the Activity [7] of the same compound?
**A.** Its Activity is “Non-Toxic”.

**Q.** And the inhibition in vivo at 50 mg/kg (Mus musculus [8])?
**A.** Its inhibition in vivo at 50 mg/kg is 37.4%.

**Q.** What about the inhibition (Mus musculus [9]) of the same compound?
**A.** The inhibition was “Dose-dependent effect”.

**Q.** And the Activity [10]?
**A.** Its Activity is “Non-Toxic”.

**Q.** What about the inhibition in vivo at 100 mg/kg (Mus musculus [11]) of the same compound?
**A.** The inhibition in vivo at 100 mg/kg was 49.6%.

**Q.** And the inhibition in vivo at 50 mg/kg (Mus musculus [12])?
**A.** Its inhibition in vivo at 50 mg/kg is 41.1%.

**Q.** And the Activity [13]?
**A.** The Activity was “Non-Toxic”.

**Q.** And the Activity [14]?
**A.** The Activity was “Non-Toxic”.

**Q.** And the inhibition in vivo at 100 mg/kg (Mus musculus [15])?
**A.** Its inhibition in vivo at 100 mg/kg is 49.7%.

**Q.** What about the Ratio IC50 (Homo sapiens) of the same compound?
**A.** Its Ratio IC50 is 3.13.

**Q.** What about the inhibition in vivo at 25 mg/kg (Mus musculus [16]) of the same compound?
**A.** The inhibition in vivo at 25 mg/kg was 28.3%.

**Q.** And the inhibition in vivo at 25 mg/kg (Mus musculus [17])?
**A.** The inhibition in vivo at 25 mg/kg was 27.8%.

**Q.** What about the IC50 [18] of the same compound?
**A.** Its IC50 is 36 µM.

**Q.** What does the source list for `Cc1ccc(C(=O)CC2CC(=O)N(c3ccc(S(N)(=O)=O)cc3)C2=O)cc1` (stereo not drawn)?
**A.** Activity [1]: Non-Toxic; inhibition in vivo at 100 mg/kg (Mus musculus [2]): 61.6%; Activity [3]: Non-Toxic; inhibition in vivo at 50 mg/kg (Mus musculus [4]): 59.3%; inhibition in vivo at 25 mg/kg (Mus musculus [5]): 51.5%; inhibition in vivo at 50 mg/kg (Mus musculus [6]): 57.3%; Activity [7]: Non-Toxic; inhibition in vivo at 50 mg/kg (Mus musculus [8]): 57.3%; inhibition (Mus musculus [9]): Dose-dependent effect; Activity [10]: Non-Toxic; inhibition in vivo at 100 mg/kg (Mus musculus [11]): 63.8%; inhibition in vivo at 50 mg/kg (Mus musculus [12]): 54.2%; Activity [13]: Non-Toxic; Activity [14]: Non-Toxic; inhibition in vivo at 100 mg/kg (Mus musculus [15]): 66.1%; Ratio IC50 (Homo sapiens): 31.5; inhibition in vivo at 25 mg/kg (Mus musculus [16]): 53%; inhibition in vivo at 25 mg/kg (Mus musculus [17]): 54.2%; IC50 [18]: 0.86 µM
